Measurements from BindingDB's records for doi:10.1021/jm060468y (Johannes Gutenberg University, 2006).

Target: T1, E-selectin (Homo sapiens, UniProt P16581)
T1 sequence (P16581 whole entry): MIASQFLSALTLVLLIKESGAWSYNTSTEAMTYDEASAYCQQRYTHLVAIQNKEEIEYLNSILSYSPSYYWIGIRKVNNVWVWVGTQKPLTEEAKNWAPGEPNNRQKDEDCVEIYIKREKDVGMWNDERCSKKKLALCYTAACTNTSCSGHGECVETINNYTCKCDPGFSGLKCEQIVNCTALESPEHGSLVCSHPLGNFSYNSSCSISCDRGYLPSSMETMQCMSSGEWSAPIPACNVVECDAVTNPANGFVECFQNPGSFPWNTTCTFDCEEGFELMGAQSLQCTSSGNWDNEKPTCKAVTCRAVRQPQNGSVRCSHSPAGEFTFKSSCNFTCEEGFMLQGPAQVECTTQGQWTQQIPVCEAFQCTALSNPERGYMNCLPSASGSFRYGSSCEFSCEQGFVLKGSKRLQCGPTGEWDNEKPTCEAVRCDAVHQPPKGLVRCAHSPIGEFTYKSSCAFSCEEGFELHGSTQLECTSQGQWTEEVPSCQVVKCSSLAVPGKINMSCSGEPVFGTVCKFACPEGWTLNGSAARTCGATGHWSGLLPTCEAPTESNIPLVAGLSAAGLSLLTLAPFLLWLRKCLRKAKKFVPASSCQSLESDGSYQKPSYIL
Assay: Inhibition of MM6 cell adhesion to recombinant E-selectin by flow chamber assay
Method in brief: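 Wells coated overnight at 4 °C with recombinant soluble E-selectin (5 µg/mL in PBS with Ca2+/Mg2+). Background wells had no selectin. Compound in RPMI with 1% FCS and DMSO applied for 60 min, then washed. MM6 cells (1 × 10^6/mL, RPMI + 1% FCS) perfused at 1 dyn/cm2 shear for 4 min. Cells adhering ≥30 s were counted in four random fields in the first minute by phase-contrast video microscopy. Experiments run two or three times; IC50 by curve fitting.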

Row | IC50 | Structure (SMILES)
1 | 28 µM | CCCCCCCCCCOc1cc(OCCCCCCCCCC)cc(OCCCCCCN(c2ccc(C(=O)O)cc2)c2ccc(C(=O)O)cc2)c1
2 | 20 µM | CCCCCCCCCCOc1cc(OCCCCCCCCCC)cc(OCCCCCCON=C(c2ccc(C(=O)O)cc2)c2ccc(C(=O)O)cc2)c1
